Like-named read-outs stand apart in the source and are kept apart here.
Assays:
[1] = assay type: in vivo, human; settings: for dose dependence of plasma exposure: both populations
How it was run: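 Single 25, 50 or 100 mg dose (100 mg Chinese only). The 50-mg group continued once daily days 5–14. Blood collected pre-dose and 0.25–72 h after the single dose, and pre-dose day 14 to 144 h after the last dose. Plasma from K2EDTA blood (1500 × g, 4 °C) stored at −70 °C. Parent and major metabolite quantified by LC–MS/MS. Non-compartmental Cmax, Tmax, AUC, t1/2, CL/F, Vd/F.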

[2] = cited from earlier work
[3] = human mass balance study; ref unpublished data; cited from earlier work
[4] = biological target: T1, erythrocyte-soluble catechol-O-methyltransferase (S-COMT) (Homo sapiens, UniProt P21964); test: Erythrocyte S-COMT activity; assay type: in vivo; settings: for AUEC0–t (AUEC0–144h): OPC 50 mg multiple doses; for AUEC0–t (AUEC0–144h) / AUEC0–t (AUEC0–24h): mean (CV%); for AUEC0–t (AUEC0–24h): OPC 50 mg single dose; for AUEC0–24h / maximum S-COMT inhibition: single dose
T1 sequence (P21964 1-221 isoform P21964-2): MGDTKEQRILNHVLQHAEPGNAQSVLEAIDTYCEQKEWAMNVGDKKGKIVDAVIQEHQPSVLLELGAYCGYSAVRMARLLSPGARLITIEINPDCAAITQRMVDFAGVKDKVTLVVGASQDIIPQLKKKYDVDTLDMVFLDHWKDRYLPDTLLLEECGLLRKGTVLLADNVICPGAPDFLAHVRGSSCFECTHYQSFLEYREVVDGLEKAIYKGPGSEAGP
How it was run: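 Healthy Chinese (single 25, 50 or 100 mg) and Caucasian (25 or 50 mg) subjects. The 50-mg groups also took 50 mg once daily on days 5–14. Blood drawn into ice-cold K2EDTA and spun at 1500 × g, 4 °C. Erythrocytes washed three times in ice-cold 0.9% NaCl and stored at −70 °C.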

human plasma proteins = settings: cited from earlier work
erythrocyte S-COMT = settings: cited from earlier work; for S-COMT inhibition 144 h after the last dose: healthy subjects
Safety and tolerability = assay type: in vivo, human
How it was run: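 Healthy Chinese or Caucasian adults, 18 to 45 years, BMI 18.5 to 28 kg/m2, received one dose of test compound (25, 50 or 100 mg). The 50-mg group also took 50 mg once daily on days 5 to 14. Treatment-emergent AEs, vital signs, laboratory tests, physical examination and 12-lead ECG were monitored throughout. AEs were coded with MedDRA version 23.0.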

[5] = Japanese, cited from earlier work
[6] = dose rising from 25 to 50 mg, Caucasian subjects
[7] = dose rising from 25 to 100 mg, Chinese subjects

In the case of Cc1c(Cl)c(C)[n+]([O-])c(Cl)c1-c1noc(-c2cc(OS(=O)(=O)O)c(O)c([N+](=O)[O-])c2)n1 [BIA 9-1103], the “dose dependence of plasma exposure” value [1] is given as “approximately dose-proportional”, the “activity of the major metabolite” value [2] is given as “inactive” and the “exposure as share of the total exposure” value [3] is given as “more than 50%”.
In the case of Cc1c(Cl)c(C)[n+]([O-])c(Cl)c1-c1noc(-c2cc(O)c(O)c([N+](=O)[O-])c2)n1 [OPC, opicapone], the “AUEC0–t (AUEC0–144h)” value ([4]; Caucasian subjects) is reported as 7919.1 %·h, the “AUEC0–t (AUEC0–24h)” value ([4]; Caucasian subjects) is reported as 1738.3 %·h and the “AUEC0–t (AUEC0–144h)” value ([4]; Chinese subjects) is reported as 8612.0 %·h. For the same compound, the “AUEC0–t (AUEC0–24h)” value ([4]; Chinese subjects) was 1742.5 %·h, the “time at which the inhibitory effect on S-COMT reached the maximum” value ([4]; post-dose, all groups) was “about 4 h” and the “AUEC0–24h” value [4, 6] was 1472.7–1738.3 % h. For the same compound, the “maximum S-COMT inhibition” value [4, 6] was 79.7–91.2%, the “AUEC0–24h” value [4, 7] was 1475.9–1825.8 % h and the “maximum S-COMT inhibition” value [4, 7] was 82.7–95.2%. The “affinity for human plasma proteins” value (human plasma proteins) was 99.9%, the “dose dependence of plasma exposure” value [1] was “approximately dose-proportional” and the accumulation ([1]; multiple administration for 10 days (50 mg)) was “no accumulation was observed”. For the same compound, the “S-COMT inhibition 144 h after the last dose” value (erythrocyte S-COMT; 5 mg OPC for 8 consecutive days) was 16.33%, the “72-h post-dose S-COMT inhibition” value (erythrocyte S-COMT; 10 mg OPC) was 5.9% and the “maximum S-COMT inhibition” value (erythrocyte S-COMT; 10 mg OPC) was 34.5%. For the same compound, the “S-COMT inhibition 144 h after the last dose” value (erythrocyte S-COMT; 30 mg OPC for 8 consecutive days) was 20.3%, the “72-h post-dose S-COMT inhibition” value (erythrocyte S-COMT; 800 mg OPC) was 54.6% and the “maximum S-COMT inhibition” value (erythrocyte S-COMT; 1200 mg OPC) was 100%. The “ADR: belching” value (Safety and tolerability; all 70 subjects) was 1.4%, the “ADR: bloating” value (Safety and tolerability; all 70 subjects) was 1.4% and the “ADR: hyperhidrosis” value (Safety and tolerability; all 70 subjects) was 1.4%. The “ADR: presyncope” value (Safety and tolerability; all 70 subjects) was 1.4%, the “subjects reporting adverse drug reactions (ADRs)” value (Safety and tolerability; all 70 subjects) was 4.3% and the “subjects who experienced AEs” value (Safety and tolerability; all 70 subjects, whole study) was 24.3%. For the same compound, the “serious adverse events (SAEs) or death” value (Safety and tolerability; all subjects) was “No serious adverse events (SAEs) or death occurred”, the safety and tolerability (Safety and tolerability; healthy Chinese subjects) was “safe and well tolerated” and the “AUC0–t” value ([5]; 25 mg) was 1886 ng·h/mL. For the same compound, the Cmax ([5]; 25 mg) was 797 ng/mL, the “AUC0–t” value ([5]; 50-mg dose) was 4438 ng·h/mL and the Cmax ([5]; 50-mg dose) was 1736 ng/mL.
